Results on 13 compounds are retold here after ChEMBL document CHEMBL3992496, “Oligonucleotide transition state analogues of saporin L3” (Eur J Med Chem, 2017).

Assay [1] in a line: Competitive inhibition of Saponaria officinalis saporin L3 expressed in yeast using RNA A10 as substrate preincubated for 10 mins followed substrate addition by luciferase assay.
A short description of assay [2]: Competitive inhibition of Saponaria officinalis saporin L1 using RNA A10 as substrate preincubated for 10 mins followed substrate addition by continuous luciferase assay.
Assay [3] is described as follows: Competitive inhibition of Saponaria officinalis saporin L3 expressed in yeast using yeast tRNA as substrate.
Assay [4] can be described thus: Competitive inhibition of Saponaria officinalis saporin L3 expressed in yeast using rabbit rRNA as substrate. A digest of the protocol:
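Saporin L3 secreted from yeast cultures and purified to near-homogeneity. Substrate was isolated rabbit 80S ribosomes purified in-house, fixed at 100 nM, with concentration from A260. Inhibitor at varying concentrations was preincubated with enzyme for 10 min. K_i* was taken as slow-onset competitive inhibition.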

The nature of assay [5]: Competitive inhibition of Saponaria officinalis saporin L3 A14C mutant expressed in yeast using yeast tRNA as substrate. Put shortly:
(§1)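 Saporin L3 A14C, secreted from yeast and purified. Substrate held fixed: isolated rabbit 80S ribosomes (100 nM) or yeast tRNA (1.0 mg/mL). Inhibitor preincubated with enzyme 10 min for slow-onset binding before substrate, then adenine release read by coupled luciferase method. Ki* taken from competitive inhibition fit.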

Assay [6] is described as follows: Competitive inhibition of Saponaria officinalis saporin L3 A14C mutant expressed in yeast using rabbit rRNA as substrate. A digest of the protocol: as §1
A short description of assay [7]: Inhibition of yeast expressing Saponaria officinalis saporin L3 A14C mutant-mediated suppression of luciferase mRNA translation in rabbit reticulocyte extract preincubated with protein for 10 mins followed by addition of rabbit reticulocyte translation system for 90 mins by luciferase assay. A digest of the protocol:
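Rabbit reticulocyte lysate translation of luciferase-encoding mRNA. 10 nM SAP A14C preincubated 10 min with increasing inhibitor in pH 7.4 buffer, then added to translation mix, 30 °C, 90 min. Luciferase luminescence read. Control contained top inhibitor concentration without enzyme. Percent translation vs log inhibitor fit to dose-response curve for EC50.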

Each structure is given as a SMILES string.

For `CO[C@@H]1[C@H](O)[C@@H](COP(=O)(O)O[C@H]2[C@@H](OC)[C@H](n3cnc4c(=O)[nH]c(N)nc43)O[C@@H]2COP(=O)(O)O[C@H]2CN(Cc3c[nH]c4c(N)ncnc34)C[C@@H]2COP(=O)(O)OC2[C@@H](OC)[C@H](n3cnc4c(=O)[nH]c(N)nc43)O[C@@H]2CO)O[C@H]1n1cnc2c(N)ncnc21` (stereo partly drawn), the inhibition constant Ki in assay [1] stood at 6.1 nM. In assay [1], `CO[C@@H]1[C@H](O)[C@@H](COP(=O)(O)O[C@H]2CN(Cc3c[nH]c4c(N)ncnc34)C[C@@H]2COP(=O)(O)OCCCO)O[C@H]1n1cnc2c(=O)[nH]c(N)nc21` showed a Ki of 19.3 nM. Consider `CO[C@@H]1[C@H](OP(=O)(O)OCCCO)[C@@H](COP(=O)(O)OCC(COP(=O)(O)OCCCO)NCc2c[nH]c3c(N)ncnc23)O[C@H]1n1cnc2c(=O)[nH]c(N)nc21` (stereo partly drawn), for which, in assay [2], the Ki was determined as 43.2 nM. As for `CO[C@@H]1[C@H](OP(=O)(O)OCCCO)[C@@H](COP(=O)(O)O[C@H]2CN(Cc3c[nH]c4c(N)ncnc34)C[C@@H]2COP(=O)(O)OCCCO)O[C@H]1n1cnc2c(=O)[nH]c(N)nc21`, the Ki in assay [1] stood at 3.3 nM; in assay [3], 9.9 nM; in assay [4] it was 6.7 nM; in assay [5], 8.4 nM; in assay [6], 5.4 nM. In addition, the IC50 in assay [7] amounted to 13 nM. As for `CO[C@@H]1[C@H](OP(=O)(O)OC[C@H]2CN(Cc3c[nH]c4c(N)ncnc34)C[C@@H]2OP(=O)(O)OC[C@H]2O[C@@H](n3cnc4c(=O)[nH]c(N)nc43)[C@H](OC)[C@@H]2OP(=O)(O)OCCCO)[C@@H](CO)O[C@H]1n1cnc2c(=O)[nH]c(N)nc21`, the Ki in assay [1] turned out to be 10.5 nM. Still for that read-out and setting: to `CO[C@@H]1[C@H](OP(=O)(O)OCCCO)[C@@H](COP(=O)(O)O[C@H]2CN(CCc3c[nH]c4c(N)ncnc34)C[C@@H]2COP(=O)(O)OCCCO)O[C@H]1n1cnc2c(=O)[nH]c(N)nc21` belongs 12.4 nM; to `CO[C@@H]1[C@H](OP(=O)(O)OC[C@H]2CN(Cc3c[nH]c4c(N)ncnc34)C[C@@H]2OP(=O)(O)OCCCO)[C@@H](COP(=O)(O)OCCCO)O[C@H]1n1cnc2c(=O)[nH]c(N)nc21`, 188 nM; to `CO[C@@H]1[C@H](OP(=O)(O)OCCCO)[C@@H](COP(=O)(O)OCC(CNCc2c[nH]c3c(N)ncnc23)COP(=O)(O)OCCCO)O[C@H]1n1cnc2c(=O)[nH]c(N)nc21` (mixture of isomers), 26.8 nM. Same read-out and setting: to `CO[C@@H]1[C@H](OP(=O)(O)OCCCO)[C@@H](COP(=O)(O)O[C@H]2CN(Cc3c[nH]c4c(N)ncnc34)C[C@@H]2CO)O[C@H]1n1cnc2c(=O)[nH]c(N)nc21` belongs 10700 nM. Same read-out and setting: to `CO[C@@H]1[C@H](OP(=O)(O)OC[C@H]2O[C@@H](n3cnc4c(=O)[nH]c(N)nc43)[C@H](OC)[C@@H]2OP(=O)(O)OC[C@H]2CN(Cc3c[nH]c4c(N)ncnc34)C[C@@H]2OP(=O)(O)OCCCO)[C@@H](CO)O[C@H]1n1cnc2c(=O)[nH]c(N)nc21` belongs 212 nM. In assay [1], `CO[C@@H]1[C@H](O)[C@@H](COP(=O)(O)O[C@H]2CN(Cc3c[nH]c4c(N)ncnc34)C[C@@H]2CO)O[C@H]1n1cnc2c(=O)[nH]c(N)nc21` returned a Ki of 21300 nM. For the compound `CO[C@@H]1[C@H](OP(=O)(O)OC[C@H]2CN(Cc3c[nH]c4c(N)ncnc34)C[C@@H]2OP(=O)(O)OC[C@H]2O[C@@H](n3cnc4c(=O)[nH]c(N)nc43)[C@H](OC)[C@@H]2OP(=O)(O)OCCCO)[C@@H](COP(=O)(O)OCCCO)O[C@H]1n1cnc2c(=O)[nH]c(N)nc21`, the affinity in assay [1], expressed as Ki, was 7.4 nM.

In assay [1], `CO[C@@H]1[C@H](O)[C@@H](COP(=O)(O)O[C@H]2CN(Cc3c[nH]c4c(N)ncnc34)C[C@@H]2COP(=O)(O)OC2[C@@H](OC)[C@H](n3cnc4c(=O)[nH]c(N)nc43)O[C@@H]2CO)O[C@H]1n1cnc2c(=O)[nH]c(N)nc21` (stereo partly drawn) had an inhibition constant Ki of 33 nM.
